High-throughput results from PubChem.
TRPC4 block: inhibitors of mouse TRPC4 channel; 300,000 compounds, 0.39% hits; Q9QUQ5; HEK293 TRPC4beta/mu-opioid, DAMGO-evoked Fluo4 calcium flux; active compounds read low; B-score at 10 µM;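 active = B-score over 3 SD under the library average, no early fluorescence shift, positive overall ratio signal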
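Assay system – HEK293 line stably carrying TRPC4beta and mu-opioid receptor · Doses – single dose · Detection – Fluo4 calcium-dye fluorescence, kinetic read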
TRPC6 inhibitor: blocks the mouse TRPC6 cation channel; HEK293-TRPC6, membrane potential dye, ACh-evoked depolarization; active compounds read low; B-score at 10 µM; 310,000 compounds, 1.1% hits; Q61143;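 active = B-score under library mean minus 3 SD, initial fluorescence not abnormally high, positive integrated signal ratio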;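 also: B-score derived from integrated fluorescence ratio over the kinetic read; more negative B-score means stronger inhibition of depolarization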
TRPC4 agonist: opens the mouse TRPC4 cation channel; Q9QUQ5; HEK293 TRPC4beta/mu-opioid, Fluo4 calcium fluorescence; active compounds read high; B-score at 10 µM; 310,000 compounds, 0.49% hits; AID 2237;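 active = B-score above 5 SD of library B-scores, and initial fluorescence ratio not above library mean plus 5 SD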;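 also: positive B-score marks a calcium rise read as TRPC4 activation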
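Test system: HEK293 cells stably co-expressing mouse TRPC4beta and mu-opioid receptor | Schedule: Fluo4 dye loading 45 min at room temperature, 110 s recording | Measured by: Kinetic Fluo4 calcium fluorescence, 5 s baseline at 1 Hz | Evaluation: B score of integrated ratio | Controls: Buffer (low) and maximal DAMGO (high)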
TRPC6 act: activators of mouse TRPC6 channel; 310,000 compounds, 0.13% hits; HEK293-TRPC6 membrane potential dye fluorescence; active compounds read high; AID 2550; B-score at 10 µM; Q61143;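 active = B-score of the integrated fluorescence ratio above library mean plus 3 SD, and starting fluorescence ratio within library mean plus 5 SD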;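 also: higher score means more depolarization so channel activation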
TRPC4 PAM: allosteric potentiators of mouse TRPC4 channel; 310,000 compounds, 0.42% hits; HEK293 TRPC4beta/mu-opioid, DAMGO EC20, Fluo-4 Ca2+ flux; active compounds read high; AID 2227; Q9QUQ5; B-score at 10 µM;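 active = B-score of calcium response area above 5 SD of library B-scores, with initial fluorescence ratio within 5 SD of library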
TRPC4 spec 2: second check of whether TRPC6 inhibitors also affect mouse TRPC4. inhibition, % at 10 µM. 920 compounds, 42% hits. shares compounds with TRPC6 inhibitor. HEK293 TRPC4/MOR, membrane potential dye fluorescence; channel activated by saturating DAMGO dose. AID 2776;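 active = compounds whose fluorescence signal differed from control wells by over 3 SD, either direction, in both duplicate plates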
TRPC4 spec: mouse TRPC4 off-target activity of TRPC6 inhibitors; 920 compounds, 61% hits; AID 2777; shares compounds with TRPC6 inhibitor; HEK293 TRPC4/mu-opioid, membrane potential fluorescence; activity change, negative = inhibition, % at 10 µM;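 active = rise or fall in signal beyond 3 SD of buffer-only wells in both replicate plates, either sign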;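 also: integrated kinetic ratio of fluorescence range over baseline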
HEK293 MPD ctr 2-1: parental HEK293 nonspecific activity of TRPC6 inhibitors, second screen; parental HEK293 membrane potential dye fluorescence; maximal acetylcholine challenge after compound addition; signal change vs control, % at 10 µM; 920 compounds, 31% hits; shares compounds with TRPC6 inhibitor;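 active = membrane potential signal moving either way by over 3 SD of the maximum-effect control, in both duplicate plates, meaning non-specific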
HEK293 MPD ctr-1: parental HEK293 nonspecific activity of TRPC6 inhibitors; 920 compounds, 60% hits; parental HEK293 membrane potential dye fluorescence; shares compounds with TRPC6 inhibitor; membrane potential signal change, % at 10 µM;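 active = membrane potential signal shifting up or down by more than 3 SD of buffer-only wells, on both duplicate plates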
HEK293 MPD ctr-2: checks TRPC6 modulator effects in parental HEK293 cells | shares compounds with TRPC6 inhibitor | membrane potential dye fluorescence | membrane potential signal change, % at 10 µM | 2,400 compounds, 51% hits;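 active = membrane potential signal moves up or down beyond 5 SD from buffer-only wells, on both duplicate plates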
HEK293 MPD ctr 2-2: second check of TRPC6 modulator effects in parental HEK293 cells; shares compounds with TRPC6 inhibitor; membrane potential dye fluorescence; after compound, maximal acetylcholine stimulation; inhibition, % at 10 µM; 2,400 compounds, 14% hits; AID 488926;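 active = membrane potential signal drops by more than 5 SD from the mean control signal, in both duplicate plates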
TRPC4 ctr mod: tests whether TRPC6 modulators also affect mouse TRPC4 | shares compounds with TRPC6 inhibitor | percent change from control (negative = decrease, positive = increase), % at 10 µM | 2,400 compounds, 69% hits | HEK293 TRPC4/mu-opioid, membrane potential fluorescence;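 active = membrane potential signal moved up or down beyond 5 SD of buffer control wells, in both duplicate plates, actives on both sides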
TRPC4/MOR inh 2: mouse TRPC4 off-target activity of TRPC6 modulators, second screen | shares compounds with TRPC6 inhibitor | HEK293 TRPC4/mu-opioid, membrane potential dye fluorescence; stimulated with maximal-effect DAMGO | inhibition, % at 10 µM | 2,400 compounds, 55% hits | AID 488928;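 active = drop in membrane potential signal beyond 5 SD of the control wells in both duplicate plates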;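 also: TRPC4 counter screen for TRPC6 hits run under conditions tuned for TRPC6 not TRPC4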
TRPC6 block conf: mouse TRPC6 inhibitor confirmation; shares compounds with TRPC6 inhibitor; HEK293-TRPC6, membrane potential dye, ACh-evoked depolarization; inhibition, % at 10 µM; 3,300 compounds, 43% hits; AID 488960;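 active = fluorescence ratio falls more than 5 SD below the full-stimulation control mean, in both duplicate runs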;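 also: integrated fluorescence ratio of peak minus minimum over baseline after agonist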
TRPC6 act conf: confirmation of mouse TRPC6 activators. shares compounds with TRPC6 inhibitor. HEK293-TRPC6 membrane potential dye fluorescence, FDSS. activation, % at 10 µM. 2,800 compounds, 11% hits. AID 488961;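 active = ratio signal rise beyond 5 SD above unstimulated control wells' mean, seen in both duplicate runs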
A number is an active result; 0 = inactive; - = no result shown; + = active, no number. This is a sample that favours compounds with a hit; in the whole collection about 2.3% have one here.

SMILES | TRPC4 block | TRPC6 inhibitor | TRPC4 agonist | TRPC6 act | TRPC4 PAM | HEK293 MPD ctr-2 | HEK293 MPD ctr 2-2 | TRPC4 ctr mod | TRPC4/MOR inh 2 | TRPC6 block conf | TRPC6 act conf | others
O=C(N/N=C/c1ccc2c(c1)OCO2)c1ccc2ccccc2n1 | 0 | 0 | 0 | 0 | 0 | - | - | - | - | - | -
CCOC(=O)C1NC(=O)CC1c1ccccc1 (centres undefined) | 0 | 0 | 0 | 0 | 0 | - | - | - | - | - | -
O=C1OCCC1Sc1nnc(-c2cccnc2)n1-c1ccccc1F (centres undefined) | 0 | -7.5 | 0 | 0 | 0 | - | - | - | - | 0 | 0 | TRPC4 spec 2=0;TRPC4 spec=0;HEK293 MPD ctr 2-1=0;HEK293 MPD ctr-1=0
CSc1cccc(NC(=S)N2CCC(N(C)C3CCCCCC3)CC2)c1 | 0 | -7.8 | 0 | 0 | 0 | - | - | - | - | 0 | 0 | TRPC4 spec 2=58%;TRPC4 spec=0;HEK293 MPD ctr 2-1=0;HEK293 MPD ctr-1=0.9%
COc1cccc(CNc2nc3ccccc3n2C)c1O | 0 | -5.7 | 0 | 0 | 0 | 0 | 0 | 0 | 43% | 0 | 0
CN(C)CCCn1c(NC(=O)C2CCCCC2)nc2ccccc21 | 0 | 0 | 0 | 0 | 0 | - | - | - | - | - | -
CN(C)c1cccc(C(=O)NCCCSc2ccccc2)c1 | 0 | 0 | 0 | 0 | 0 | - | - | - | - | - | -
COc1ccc2c(n1)Sc1nc3ccccc3nc1N2 | 0 | 0 | 0 | 19 | 0 | 210% | 0 | 106% | 0 | 0 | 0
COC(C#CCCN(C)C)(c1ccccc1)c1ccccc1 | 0 | -6.5 | 0 | 0 | 0 | 0 | 89% | 14% | 34% | 79% | -
COc1ccc(N(C(=O)CNC(=O)c2cccs2)C(C(=O)NC2CCCC2)c2ccncc2)cc1 (centres undefined) | 0 | 0 | 0 | 0 | 0 | - | - | - | - | - | -
Cc1ccc(CSCC(=O)N2CCN(c3ccc(F)cc3)CC2)cc1 | 0 | 0 | 0 | 0 | 0 | - | - | - | - | - | -
CCOC(=O)c1nc2cc3n(c(CC(C)C)c-2c1C)CC(C)=C3C | 0 | -6.4 | 0 | 0 | 0 | -87% | 69% | -20% | 54% | 49% | 0
Cc1cccc(NC(=O)CSc2nccn2Cc2ccco2)c1C | 0 | 0 | 0 | 0 | 0 | - | - | - | - | - | -
COc1ccc(N2CCN(C(=O)CNC(=O)c3ccccc3Cl)CC2)cc1 | 0 | 0 | 0 | 0 | 0 | - | - | - | - | - | -
COc1ccc(CC(=O)Nc2cc(Cl)ccc2C(=O)O)cc1 | 0 | 0 | 0 | 0 | 0 | - | - | - | - | - | -
C=CCNc1nc(NCc2ccccc2)c(C#N)c2c1CN(C)CC2 | 0 | -6.5 | 0 | 0 | 0 | -75% | 0 | -21% | 46% | 0 | 0
